How the values were obtained:
tumors = settings: cited from earlier work
[1] = test system: pre-clinical tumor models; settings: variety of pre-clinical tumor models; cited from earlier work
[2] = test system: VEGF and PDGF receptor families; settings: in vitro; cited from earlier work
U87MG gliomas = settings: xenografted U87MG model; cited from earlier work
PC-3 prostate tumors = settings: xenografted PC-3 model; cited from earlier work
integrin αvβ3 = assay: ^99mTc-3P-RGD2 SPECT/CT tumor uptake during linifanib therapy, MDA-MB-435 model; format: in vivo, athymic nude mice
How it was run: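 Size-matched groups (n = 5; mean tumor 180 ± 90 mm3) of female nude mice with fat-pad MDA-MB-435 tumors received vehicle (0.15% HPMC, 2% ethanol, 5% Tween 80, 20% PEG400, 73% saline) or test compound at 12.5 mg/kg orally twice daily (>8 h apart) from day 0. Radiotracer (>95% radiochemical purity, in saline) was given i.v. Multi-pinhole SPECT/CT on days -1, 1, 4 and 11 was quantified as %ID and %ID/cm3.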

MDA-MB-435 tumors = assay: Tumor immunohistochemistry; format: in vivo, athymic nude mice
How it was run: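 Fat-pad MDA-MB-435 tumors came from mice given vehicle or oral test compound (12.5 mg/kg twice daily) and were harvested on days -1, 1, 4 and 11. Frozen 5 μm OCT sections were fixed in ice-cold acetone (10 min) and blocked in 10% goat serum (30 min). They were stained 1 h with hamster anti-integrin β3 and rat anti-CD31 (1:100), then Cy3/FITC secondaries (1:100), and read by fluorescence microscopy. H&E sections were examined for blood vessels.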

tumor = settings: 2 days after sunitinib therapy; cited from earlier work
integrin αvβ3 and αvβ5 = settings: low concentrations; cited from earlier work
[3] = 12.5 mg/kg orally twice daily, as early as 24 h, SPECT/CT quantification, n = 5

## Cc1nc(Nc2ncc(C(=O)Nc3c(C)cccc3Cl)s2)cc(N2CCN(CCO)CC2)n1 [dasatinib]
tumors
  uptake of ^64Cu-DOTA-RGD in the treated tumors: significantly reduce

## Cc1ccc(F)c(NC(=O)Nc2ccc(-c3cccc4[nH]nc(N)c34)cc2)c1 [linifanib]
[1]
  effect on tumors in vivo: pronounced regression of tumors
[2]
  phosphorylation of members of VEGF and PDGF receptor families: inhibit the phosphorylation
U87MG gliomas
  tumor uptake (%ID and %ID/cm^3) and T/M ratios of ^99mTc-3P-RGD2 after linifanib treatment: significant decrease
PC-3 prostate tumors
  tumor volume or tumor uptake of ^99mTc-3P-RGD2 after linifanib treatment: no significant changes
Integrin αvβ3; [3]
  %ID tumor uptake of ^99mTc-3P-RGD2 in linifanib-treated group: dramatic reduction
  %ID/cm^3 tumor uptake of ^99mTc-3P-RGD2 in linifanib-treated group: dramatic reduction
Integrin αvβ3; over the next 10 days after the first 24 h of linifanib therapy
  tumor uptake (%ID and %ID/g) of ^99mTc-3P-RGD2 in linifanib-treated group: steady tumor uptake reduction
MDA-MB-435 tumors; H&E staining of tumor slices, within 24 h after initiation of linifanib therapy
  blood vessel density: dramatically reduced
MDA-MB-435 tumors; IHC staining of tumor slices, after 24 h of linifanib therapy
  integrin αvβ3 on neovasculature: disappeared almost completely
MDA-MB-435 tumors; IHC staining of tumor slices, during the 11-day period of linifanib therapy
  tumor cell integrin αvβ3 expression level: decreased steadily

## CCN(CC)CCNC(=O)c1c(C)[nH]c(/C=C2\C(=O)Nc3ccc(F)cc32)c1C [sunitinib]
tumor
  tumor uptake of [^18F]AH111585 after sunitinib therapy: significantly reduced

## Cilengitide
Integrin αvβ3 and αvβ5
  effect on tumor growth and angiogenesis: stimulate tumor growth and angiogenesis
